The first data set is described as follows: Cytotoxicity against mouse Hepa-1c1c7 cells assessed as cell survival at 5 uM after 48 hrs by MTT assay. In kind it is cell-based. The note with it: read-out: Activity. In outline:
(§1)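 MTT (0.5 mg/ml) added for 3 h at 37 °C, formazan dissolved in DMSO and read at 590 nm. Survival (%) = (A treated − A blank)/(A untreated − A blank) × 100.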
A general note: Tetrazolium dyes change colour on reduction, which living cells bring about.
With `COc1cc(OC)c2c(c1)O/C(=C\c1ccccc1C)C2=O`, the viability at 48 h, 5 µM was 91%.
For the compound `N#Cc1ccc(/C=C2\Oc3cc(O)ccc3C2=O)cc1`, the viability at 48 h, 5 µM was found to be 94%.
In the case of `COc1cc(OC)c2c(c1)O/C(=C\c1ccc(N3CCN(C)CC3)cc1)C2=O`, the viability at 48 h, 5 µM was 93%.
For the compound `COc1ccc(/C=C2\Oc3cc(OC)cc(OC)c3C2=O)cc1` [4,4',6-TRIMETHOXY-AURONE], the viability at 48 h, 5 µM stood at 93%.
Same read-out and setting: for `O=C1/C(=C/c2ccccc2)Oc2cc(O)cc(O)c21` the value was 110%.
As to `COc1cc(OC)c2c(c1)O/C(=C\c1ccc(N(C)C)cc1)C2=O`, the viability at 48 h, 5 µM amounted to 101%.
As to `O=C1Oc2ccc(O)cc2/C1=C/c1ccccc1`, the viability at 48 h, 5 µM was 89%.
On to `O=C1Oc2ccc(O)cc2/C1=C/c1ccc(O)cc1`, for which the viability at 48 h, 5 µM worked out at 111%.
In the case of `COc1ccc(/C=C2\Oc3cc(O)ccc3C2=O)cc1`, the viability at 48 h, 5 µM worked out at 91%.
For the compound `COc1ccc(/C=C2\C(=O)Oc3ccc(O)cc32)cc1`, the viability at 48 h, 5 µM came to 110%.
As to `COc1cc(OC)c2c(c1)O/C(=C\c1ccc([N+](=O)[O-])cc1)C2=O`, the viability at 48 h, 5 µM was determined as 88%.
Consider `COc1ccc(/C=C2\Oc3cc(O)cc(O)c3C2=O)cc1`, for which the viability at 48 h, 5 µM was found to be 109%.
For the compound `O=C1/C(=C/c2cccc(O)c2)Oc2cc(O)cc(O)c21`, the viability at 48 h, 5 µM turned out to be 111%.
For `COc1cc(OC)c2c(c1)OC(=O)/C2=C\c1ccccc1O`, the viability at 48 h, 5 µM worked out at 121%.
Consider `O=C1/C(=C/c2ccccc2Cl)Oc2ccccc21`, for which the viability at 48 h, 5 µM was found to be 111%.
`COc1cc(/C=C2\Oc3cc(O)cc(O)c3C2=O)cc(OC)c1OC`: the viability at 48 h, 5 µM is 99%.
Take `COc1cc(OC)c2c(c1)O/C(=C\c1ccc(Cl)cc1)C2=O`: the viability at 48 h, 5 µM was 93%.
Same read-out and setting: for `COc1cc(OC)c2c(c1)OC(=O)/C2=C\c1ccc(Cl)cc1` the value was 115%; for `COc1cc(OC)c2c(c1)O/C(=C\c1ccc(O)cc1O)C2=O`, 51%.
Take `COc1cc(OC)c2c(c1)O/C(=C\c1cnc3ccccc3c1)C2=O`: the viability at 48 h, 5 µM came to 93%.
Same read-out and setting: the figure for `O=C1Oc2ccc(O)cc2/C1=C/c1cccc(F)c1` is 127%.
Take `COc1cccc(/C=C2\Oc3cc(O)ccc3C2=O)c1`: the viability at 48 h, 5 µM was determined as 85%.
As to `Cc1ccc(/C=C2\Oc3cc(O)cc(O)c3C2=O)cc1`, the viability at 48 h, 5 µM was found to be 103%.

A further data set is described as follows: Induction of NQO1 activity in mouse Hepa-1c1c7 cells at 25 uM after 48 hrs relative to control.
Details: not given
On to `COc1cc(OC)c2c(c1)O/C(=C\c1ccccc1C)C2=O`, for which the fold change (FC) is 1.42.
Consider `N#Cc1ccc(/C=C2\Oc3cc(O)ccc3C2=O)cc1`, for which the fold change (FC) is 1.31.
Take `COc1cc(OC)c2c(c1)O/C(=C\c1ccc(N3CCN(C)CC3)cc1)C2=O`: the fold change (FC) turned out to be 1.4.
As for `COc1ccc(/C=C2\Oc3cc(OC)cc(OC)c3C2=O)cc1` [4,4',6-TRIMETHOXY-AURONE], the fold change (FC) came to 0.91.
Still for that read-out and setting: the figure for `O=C1/C(=C/c2ccccc2)Oc2cc(O)cc(O)c21` is 1.3; for `COc1cc(OC)c2c(c1)O/C(=C\c1ccc(N(C)C)cc1)C2=O` it is 0.96; for `O=C1Oc2ccc(O)cc2/C1=C/c1ccccc1` it is 1.37.
On the same count and under the same terms, for `O=C1Oc2ccc(O)cc2/C1=C/c1ccc(O)cc1` the value was 1.6; for `COc1ccc(/C=C2\Oc3cc(O)ccc3C2=O)cc1`, 1.5; for `COc1ccc(/C=C2\C(=O)Oc3ccc(O)cc32)cc1`, 1.71.
Regarding `COc1cc(OC)c2c(c1)O/C(=C\c1ccc([N+](=O)[O-])cc1)C2=O`, the fold change (FC) came out at 1.6.
`COc1ccc(/C=C2\Oc3cc(O)cc(O)c3C2=O)cc1`: the fold change (FC) was 0.82.
With `O=C1/C(=C/c2cccc(O)c2)Oc2cc(O)cc(O)c21`, the fold change (FC) is 1.58.
As to `COc1cc(OC)c2c(c1)OC(=O)/C2=C\c1ccccc1O`, the fold change (FC) turned out to be 1.1.
In the case of `O=C1/C(=C/c2ccccc2Cl)Oc2ccccc21`, the fold change (FC) turned out to be 1.17.
Consider `COc1cc(/C=C2\Oc3cc(O)cc(O)c3C2=O)cc(OC)c1OC`, for which the fold change (FC) was determined as 1.6.
On the same count and under the same terms, the figure for `COc1cc(OC)c2c(c1)OC(=O)/C2=C\c1ccc(Cl)cc1` is 1.9; for `COc1cc(OC)c2c(c1)O/C(=C\c1ccc(O)cc1O)C2=O` it is 1.4; for `COc1cc(OC)c2c(c1)O/C(=C\c1cnc3ccccc3c1)C2=O` it is 1.5.
On to `O=C1Oc2ccc(O)cc2/C1=C/c1cccc(F)c1`, for which the fold change (FC) came out at 1.32.
For the compound `COc1cccc(/C=C2\Oc3cc(O)ccc3C2=O)c1`, the fold change (FC) is 1.01.
For `Cc1ccc(/C=C2\Oc3cc(O)cc(O)c3C2=O)cc1`, the fold change (FC) came out at 1.49.

The next data set in a line: Induction of NQO1 activity in mouse Hepa-1c1c7 cells at 5 uM after 48 hrs relative to control.
Details: not given
Turning to `COc1cc(OC)c2c(c1)O/C(=C\c1ccccc1C)C2=O`, the fold change (FC) came out at 1.79.
Turning to `N#Cc1ccc(/C=C2\Oc3cc(O)ccc3C2=O)cc1`, the fold change (FC) is 1.15.
On the same count and under the same terms, for `COc1cc(OC)c2c(c1)O/C(=C\c1ccc(N3CCN(C)CC3)cc1)C2=O` the value was 1.25.
With `COc1ccc(/C=C2\Oc3cc(OC)cc(OC)c3C2=O)cc1` [4,4',6-TRIMETHOXY-AURONE], the fold change (FC) stood at 1.06.
On to `O=C1/C(=C/c2ccccc2)Oc2cc(O)cc(O)c21`, for which the fold change (FC) was 1.39.
On to `COc1cc(OC)c2c(c1)O/C(=C\c1ccc(N(C)C)cc1)C2=O`, for which the fold change (FC) is 1.16.
For `O=C1Oc2ccc(O)cc2/C1=C/c1ccccc1`, the fold change (FC) amounted to 1.15.
On the same count and under the same terms, the figure for `O=C1Oc2ccc(O)cc2/C1=C/c1ccc(O)cc1` is 1.3; for `COc1ccc(/C=C2\Oc3cc(O)ccc3C2=O)cc1` it is 1.19; for `COc1ccc(/C=C2\C(=O)Oc3ccc(O)cc32)cc1` it is 1.35.
On to `COc1cc(OC)c2c(c1)O/C(=C\c1ccc([N+](=O)[O-])cc1)C2=O`, for which the fold change (FC) is 1.61.
With `COc1ccc(/C=C2\Oc3cc(O)cc(O)c3C2=O)cc1`, the fold change (FC) is 1.15.
The same measure, in the same setting: the figure for `O=C1/C(=C/c2cccc(O)c2)Oc2cc(O)cc(O)c21` is 1.6.
Turning to `COc1cc(OC)c2c(c1)OC(=O)/C2=C\c1ccccc1O`, the fold change (FC) worked out at 1.49.
Take `O=C1/C(=C/c2ccccc2Cl)Oc2ccccc21`: the fold change (FC) was found to be 0.92.
On the same count and under the same terms, the figure for `COc1cc(/C=C2\Oc3cc(O)cc(O)c3C2=O)cc(OC)c1OC` is 1.47.
For the compound `COc1cc(OC)c2c(c1)O/C(=C\c1ccc(Cl)cc1)C2=O`, the fold change (FC) came to 2.13.
Same read-out and setting: the figure for `COc1cc(OC)c2c(c1)OC(=O)/C2=C\c1ccc(Cl)cc1` is 1.42; for `COc1cc(OC)c2c(c1)O/C(=C\c1ccc(O)cc1O)C2=O` it is 1.03.
On to `COc1cc(OC)c2c(c1)O/C(=C\c1cnc3ccccc3c1)C2=O`, for which the fold change (FC) was determined as 1.79.
Consider `O=C1Oc2ccc(O)cc2/C1=C/c1cccc(F)c1`, for which the fold change (FC) came out at 1.14.
`COc1cccc(/C=C2\Oc3cc(O)ccc3C2=O)c1`: the fold change (FC) is 1.22.
For the compound `Cc1ccc(/C=C2\Oc3cc(O)cc(O)c3C2=O)cc1`, the fold change (FC) is 1.38.

Another data set can be described thus: Cytotoxicity against mouse Hepa-1c1c7 cells assessed as cell survival at 25 uM after 48 hrs by MTT assay. In kind it is cell-based. The note with it: read-out: Activity. In outline: as §1
`COc1cc(OC)c2c(c1)O/C(=C\c1ccccc1C)C2=O`: the viability at 48 h, 25 µM turned out to be 87%.
Take `N#Cc1ccc(/C=C2\Oc3cc(O)ccc3C2=O)cc1`: the viability at 48 h, 25 µM turned out to be 90%.
As to `COc1cc(OC)c2c(c1)O/C(=C\c1ccc(N3CCN(C)CC3)cc1)C2=O`, the viability at 48 h, 25 µM stood at 89%.
Consider `COc1ccc(/C=C2\Oc3cc(OC)cc(OC)c3C2=O)cc1` [4,4',6-TRIMETHOXY-AURONE], for which the viability at 48 h, 25 µM stood at 87%.
On to `O=C1/C(=C/c2ccccc2)Oc2cc(O)cc(O)c21`, for which the viability at 48 h, 25 µM was determined as 100%.
For the compound `COc1cc(OC)c2c(c1)O/C(=C\c1ccc(N(C)C)cc1)C2=O`, the viability at 48 h, 25 µM was found to be 98%.
As to `O=C1Oc2ccc(O)cc2/C1=C/c1ccccc1`, the viability at 48 h, 25 µM amounted to 94%.
In the case of `O=C1Oc2ccc(O)cc2/C1=C/c1ccc(O)cc1`, the viability at 48 h, 25 µM amounted to 101%.
Consider `COc1ccc(/C=C2\Oc3cc(O)ccc3C2=O)cc1`, for which the viability at 48 h, 25 µM amounted to 95%.
Take `COc1ccc(/C=C2\C(=O)Oc3ccc(O)cc32)cc1`: the viability at 48 h, 25 µM amounted to 118%.
Turning to `COc1cc(OC)c2c(c1)O/C(=C\c1ccc([N+](=O)[O-])cc1)C2=O`, the viability at 48 h, 25 µM came out at 88%.
In the case of `COc1ccc(/C=C2\Oc3cc(O)cc(O)c3C2=O)cc1`, the viability at 48 h, 25 µM is 114%.
On to `O=C1/C(=C/c2cccc(O)c2)Oc2cc(O)cc(O)c21`, for which the viability at 48 h, 25 µM amounted to 106%.
`COc1cc(OC)c2c(c1)OC(=O)/C2=C\c1ccccc1O`: the viability at 48 h, 25 µM was 89%.
Same read-out and setting: for `O=C1/C(=C/c2ccccc2Cl)Oc2ccccc21` the value was 98%.
For `COc1cc(/C=C2\Oc3cc(O)cc(O)c3C2=O)cc(OC)c1OC`, the viability at 48 h, 25 µM is 94%.
For the compound `COc1cc(OC)c2c(c1)OC(=O)/C2=C\c1ccc(Cl)cc1`, the viability at 48 h, 25 µM was 110%.
In the case of `COc1cc(OC)c2c(c1)O/C(=C\c1cnc3ccccc3c1)C2=O`, the viability at 48 h, 25 µM worked out at 97%.
Regarding `O=C1Oc2ccc(O)cc2/C1=C/c1cccc(F)c1`, the viability at 48 h, 25 µM amounted to 120%.
In the case of `COc1cccc(/C=C2\Oc3cc(O)ccc3C2=O)c1`, the viability at 48 h, 25 µM came out at 84%.
Same read-out and setting: the figure for `Cc1ccc(/C=C2\Oc3cc(O)cc(O)c3C2=O)cc1` is 95%.

The values are drawn from ChEMBL document CHEMBL1177857, “Functionalized aurones as inducers of NAD(P)H:quinone oxidoreductase 1 that activate AhR/XRE and Nrf2/ARE signaling pathways: synthesis, evaluation and SAR” (Eur J Med Chem, 2010).
